The values below come from ChEMBL document CHEMBL4033682, “Discovery of indolin-2-one derivatives as potent PAK4 inhibitors: Structure-activity relationship analysis, biological evaluation and molecular docking study” (Bioorg Med Chem, 2017).

Assay [1] concerns the target T1, Serine/threonine-protein kinase PAK 4 (Homo sapiens, UniProt O96013). Nature of the assay: Inhibition of PAK4 (unknown origin) using substrate S2 after 60 mins by HTRF assay. For orientation: In TR-FRET formats the signal depends on donor and acceptor labels being close together.
Target sequence in this assay (O96013 whole entry): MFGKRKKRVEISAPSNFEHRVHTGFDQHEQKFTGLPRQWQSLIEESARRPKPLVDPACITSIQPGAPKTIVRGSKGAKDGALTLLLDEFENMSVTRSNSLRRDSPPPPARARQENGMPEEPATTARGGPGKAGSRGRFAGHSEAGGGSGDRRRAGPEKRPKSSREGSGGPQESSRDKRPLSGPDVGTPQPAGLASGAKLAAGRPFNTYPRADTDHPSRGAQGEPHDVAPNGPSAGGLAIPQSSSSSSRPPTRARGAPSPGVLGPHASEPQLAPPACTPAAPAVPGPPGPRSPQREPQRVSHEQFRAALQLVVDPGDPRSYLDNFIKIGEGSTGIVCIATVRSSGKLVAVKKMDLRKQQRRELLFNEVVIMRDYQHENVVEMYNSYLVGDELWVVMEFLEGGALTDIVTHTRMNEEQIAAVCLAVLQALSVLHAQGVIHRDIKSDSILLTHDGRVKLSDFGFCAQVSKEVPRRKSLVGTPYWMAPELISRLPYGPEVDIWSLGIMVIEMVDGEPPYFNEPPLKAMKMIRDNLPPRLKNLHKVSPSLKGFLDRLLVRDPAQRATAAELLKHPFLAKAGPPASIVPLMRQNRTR
Assay [2] deals with A549. Nature of the assay: Growth inhibition of human A549 cells after 72 hrs by CCK8 assay. The class given is functional, cell-based. The settings on record: A549, 72 h. In short, it runs like this: (§1)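 Cells seeded in 96-well plates and exposed to various compound concentrations on the seeding day, cultured 72 h at 37 °C. Proliferation read by CCK-8.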
On the technique in general: Formazan colour is commonly taken as a measure of viable cells.

The test system of assay [3] is HT-1080. Description: Growth inhibition of human HT1080 cells after 72 hrs by CCK8 assay. It is filed as functional, cell-based. The settings on record: HT-1080, 72 h. A digest of the protocol: as §1
The test system of assay [4] is A549. Nature of the assay: Cell cycle arrest in human A549 cells assessed as accumulation at S phase at 5 uM after 72 hrs by propidium iodide staining based flow cytometry (reference value: 37.39%). It is filed as functional. On the technique in general: Flow cytometry measures light scatter and fluorescence of single cells or particles in a stream.
Assay [5] has as its system A549. Nature of the assay: Induction of apoptosis in human A549 cells assessed as necrotic cells at 1 uM after 72 hrs by Annexin-V/7AAD staining based flow cytometry (reference value: 0.65%). It is filed as functional.
In assay [6] the test system is A549. Description: Induction of apoptosis in human A549 cells assessed as live cells at 5 uM after 72 hrs by Annexin-V/7AAD staining based flow cytometry (reference value: 93.98%). The class given is functional.
Assay [7] deals with A549. Nature of the assay: Induction of apoptosis in human A549 cells after 72 hrs by Annexin-V/7AAD staining based flow cytometry. The class given is functional, cell-based.
Assay [8] has as its system MCF7. Description: Growth inhibition of human MCF7 cells after 72 hrs by CCK8 assay. It is filed as functional, cell-based. As to conditions: MCF7, 72 h. A digest of the protocol:
as §1

In assay [9] the target is T1, Serine/threonine-protein kinase PAK 4. Description: Inhibition of PAK4 in human A549 cells assessed as reduction in cofilin phosphorylation after 72 hrs by Western blot analysis. The class given is cell-based.
Target sequence in this assay (O96013 whole entry, looked up): as the sequence (O96013 whole entry) above
Assay [10] concerns A549. Nature of the assay: Induction of apoptosis in human A549 cells assessed as late apoptotic cells at 5 uM after 72 hrs by Annexin-V/7AAD staining based flow cytometry (reference value: 2.95%). It is filed as functional.
For assay [11], the system named is A549. Nature of the assay: Cell cycle arrest in human A549 cells assessed as accumulation at G2 phase at 1 uM after 72 hrs by propidium iodide staining based flow cytometry (reference value: 17.62%). It is filed as functional.
In assay [12] the test system is A549. Description: Induction of apoptosis in human A549 cells assessed as necrotic cells at 5 uM after 72 hrs by Annexin-V/7AAD staining based flow cytometry (reference value: 0.65%). It is filed as functional.
The subject of assay [13] is A549. Nature of the assay: Induction of apoptosis in human A549 cells assessed as early apoptotic cells at 1 uM after 72 hrs by Annexin-V/7AAD staining based flow cytometry (reference value: […]). The class given is functional.
Assay [14] deals with A549. Description: Cell cycle arrest in human A549 cells assessed as accumulation at G1 phase at 5 uM after 72 hrs by propidium iodide staining based flow cytometry (reference value: 44.99%). The class given is functional.
The subject of assay [15] is A549. Nature of the assay: Induction of apoptosis in human A549 cells assessed as early apoptotic cells at 5 uM after 72 hrs by Annexin-V/7AAD staining based flow cytometry (reference value: […]). It is filed as functional.
The target in assay [16] is T1, Serine/threonine-protein kinase PAK 4. Nature of the assay: Inhibition of PAK4 in human A549 cells assessed as reduction in LIMK1 phosphorylation after 72 hrs by Western blot analysis. The class given is cell-based.
Target sequence in this assay (O96013 whole entry, looked up): as the sequence (O96013 whole entry) above
Assay [17] deals with A549. Description: Induction of apoptosis in human A549 cells assessed as late apoptotic cells at 1 uM after 72 hrs by Annexin-V/7AAD staining based flow cytometry (reference value: 2.95%). It is filed as functional.
Assay [18] concerns the target T1, Serine/threonine-protein kinase PAK 4. Description: Inhibition of PAK4 phosphorylation in human A549 cells after 2 hrs by Western blot analysis. It is filed as cell-based. In short, it runs like this:
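A549 cells treated with indicated dose for 2 h, lysed in SDS sample buffer, resolved by 10% SDS-PAGE, transferred to nitrocellulose, probed for phospho-PAK4 and PAK4 (GAPDH loading control) with HRP-conjugated secondary antibodies, detected by enhanced chemiluminescence.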
Target sequence in this assay (O96013 whole entry, looked up): as the sequence (O96013 whole entry) above

The test system of assay [19] is A549. Nature of the assay: Induction of apoptosis in human A549 cells assessed as live cells at 1 uM after 72 hrs by Annexin-V/7AAD staining based flow cytometry (reference value: 93.98%). The class given is functional.
For assay [20], the system named is A549. Description: Anti-invasive activity against human A549 cells at 5 uM […] by crystal violet staining based matrigel invasion chamber assay. It is filed as functional, cell-based.
Assay [21] concerns A549. Description: Antimigratory activity against human A549 cells at 5 uM […] by crystal violet staining based transwell chamber assay. It is filed as functional, cell-based.
The subject of assay [22] is A549. Description: Cell cycle arrest in human A549 cells assessed as accumulation at S phase at 1 uM after 72 hrs by propidium iodide staining based flow cytometry (reference value: 37.39%). The class given is functional.
Assay [23] has as its system A549. Nature of the assay: Cell cycle arrest in human A549 cells assessed as accumulation at G1 phase at 1 uM after 72 hrs by propidium iodide staining based flow cytometry (reference value: 44.99%). The class given is functional.
The test system of assay [24] is A549. Description: Cell cycle arrest in human A549 cells assessed as accumulation at G2 phase at 5 uM after 72 hrs by propidium iodide staining based flow cytometry (reference value: 17.62%). It is filed as functional.

Calls of active or inactive are those of the source. The calls are words filed in the database; no cut-off is given here. A value given as a limit tells only on which side of the number the result lay.

In the case of `O=C1Nc2ccc(C(=O)N[C@H](CO)c3ccc(F)cc3)cc2/C1=C/c1ccc[nH]1`, in [1] (read-out: IC50), the IC50 worked out at 54 nM.

Take `CC(C)[C@@H](CO)NC(=O)c1ccc2c(c1)/C(=C/c1ccc[nH]1)C(=O)N2`: in [1] (read-out: IC50), the IC50 came out at 2350 nM.

As to `O=C1Nc2ccc(C(=O)N[C@H](CO)c3ccccc3Cl)cc2/C1=C/c1ccc[nH]1`, the IC50 in [1] (read-out: IC50) came out at 199 nM.

In the case of `O=C1Nc2cc(Br)c(C(=O)N[C@H](CO)c3ccccc3)cc2/C1=C/c1ccc[nH]1`, the IC50 in assay [1] (read-out: IC50) amounted to 1200 nM.

Consider `CC(C)(C)[C@@H](CO)NC(=O)c1ccc2c(c1)/C(=C/c1ccc[nH]1)C(=O)N2`, for which, in [1] (read-out: IC50), the IC50 came out at 634 nM.

Regarding `Cc1cc(C)c(/C=C2\C(=O)Nc3ccc(C(=O)N[C@H](CO)c4ccccc4)cc32)[nH]1`, the IC50 was 830 nM in assay [2]; 6770 nM in assay [3]; 2110 nM in assay [8]; 27 nM in [1] (read-out: IC50); 27.5 nM in assay [1] (read-out: pIC50 (converted)). The Activity is 38.47% in [4]; 5.14% in assay [5]; 26.23% in assay [6]; “Dose-dependent effect” in assay [7]; 33.22% in assay [10]; 24.37% in assay [11]. Also, the Activity is 8.36% in assay [12]; 8.44% in assay [13]; 27.78% in assay [14]; 32.18% in assay [15]; 15.46% in [17]; 70.56% in assay [19]. For the same compound, the Activity in assay [22] amounted to 39.92%; in assay [23] it was 35.7%; in [24] it was 33.75%. Moreover, the inhibition entry in assay [9], in assay [16] and in assay [18] was “Dose-dependent effect” throughout. The outcome in [20] and in [21] was Active.

In the case of `O=C1Nc2ccc(C(=O)N[C@H](CO)c3ccccc3)cc2C1=Cc1ccccn1`, the IC50 in assay [1] (read-out: IC50) is greater than 10000 nM.

Take `O=C1Nc2ccc(C(=O)NCCO)cc2/C1=C/c1ccc[nH]1`: the IC50 in [1] (read-out: IC50) was determined as 1260 nM.

On to `O=C1Nc2cc(Cl)c(C(=O)N[C@H](CO)c3ccccc3)cc2/C1=C/c1ccc[nH]1`, for which the IC50 in [1] (read-out: IC50) stood at 1420 nM.

On to `O=C1Nc2ccc(C(=O)N[C@H](CO)Cc3ccccc3)cc2/C1=C/c1ccc[nH]1`, for which, in [1] (read-out: IC50), the IC50 turned out to be 304 nM.

With `O=C1Nc2ccc(C(=O)N[C@H](CO)c3ccccc3)cc2/C1=C/c1ccco1` (stereo in doubt), the IC50 in assay [1] (read-out: IC50) came out at 802 nM.

Turning to `Cn1cc(-c2cc3c(cc2C(=O)N[C@H](CO)c2ccccc2)/C(=C/c2ccc[nH]2)C(=O)N3)cn1`, the IC50 in [1] (read-out: IC50) came out at 1990 nM.

As to `N#Cc1cc2c(cc1C(=O)N[C@H](CO)c1ccccc1)/C(=C/c1ccc[nH]1)C(=O)N2`, the IC50 in assay [1] (read-out: IC50) turned out to be 1540 nM.

As to `O=C1Nc2ccc(C(=O)NCCCO)cc2/C1=C/c1ccc[nH]1`, the IC50 in assay [1] (read-out: IC50) amounted to 3150 nM.

As for `O=C1Nc2cc(F)c(C(=O)N[C@H](CO)c3ccccc3)cc2/C1=C/c1ccc[nH]1`, in [1] (read-out: IC50), the IC50 was found to be 718 nM.

Take `O=C1Nc2ccc(C(=O)N[C@H](CO)c3ccccc3)cc2/C1=C/c1ncc[nH]1`: the IC50 in assay [1] (read-out: IC50) was found to be 281 nM.

Regarding `O=C1Nc2ccc(C(=O)N[C@H](CCO)c3ccccc3)cc2/C1=C/c1ccc[nH]1`, in [1] (read-out: IC50), the IC50 worked out at 5010 nM.

Regarding `O=C1Nc2ccc(C(=O)N[C@@H](CO)c3ccccc3)cc2/C1=C/c1ccc[nH]1`, the IC50 in [1] (read-out: IC50) is 3380 nM.

Consider `O=C1Nc2ccc(C(=O)N[C@H](CO)c3ccccc3)cc2/C1=C/c1cnc[nH]1`, for which the IC50 in [2] was found to be 3700 nM; in assay [3], 7900 nM; in assay [8] it was 10800 nM.

Consider `O=C1Nc2ccc(C(=O)N[C@H](CO)c3ccc(Cl)cc3)cc2/C1=C/c1ccc[nH]1`, for which the IC50 in [1] (read-out: IC50) worked out at 391 nM.

With `O=C1Nc2ccc(C(=O)N[C@H](CO)c3ccccc3)cc2/C1=C/c1ccn[nH]1`, the IC50 in assay [1] (read-out: IC50) was 379 nM.

As for `O=C1Nc2ccc(C(=O)N[C@H](CO)c3ccccc3)cc2/C1=C/c1ccc[nH]1`, the IC50 is 2370 nM in assay [2]; 980 nM in assay [3]; 6560 nM in assay [8]; 22 nM in [1] (read-out: IC50); 21.9 nM in assay [1] (read-out: pIC50 (converted)).

With `O=C1Nc2ccc(C(=O)N[C@H](CO)c3ccccc3)cc2/C1=C/c1cccs1`, the IC50 in [1] (read-out: IC50) amounted to 1290 nM.

With `Cn1nccc1-c1cc2c(cc1C(=O)N[C@H](CO)c1ccccc1)/C(=C/c1ccc[nH]1)C(=O)N2`, in assay [1] (read-out: IC50), the IC50 worked out at 1450 nM.
